≈ marks a conversion by molar mass, not a printed value. Non-standard residues stand in square brackets, D forms with d. Residues, ends and D or L forms follow the SMILES beside them. *: point of attachment. FITC = O=C1OC2(c3ccc(O)cc3Oc3cc(O)ccc32)c2ccc(NC(=S)*)cc21; Pra = C#CC[C@H](N)C(=O)O; βAla = NCCC(=O)O
Experiment: Dynamic light scattering
Assay type: physicochemical
Conditions: PBS with 1% DMSO
Procedure, shortened: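 Salicylaldehyde-tagged peptide and its alkyne precursor were dissolved in DMSO at several concentrations, then diluted 1:100 into PBS. Final samples were 5 µM, 125 nM and 10 nM in PBS (+1% DMSO). Aggregation was assessed by dynamic light scattering.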

Work on `C#CC[C@H](NC(=O)[C@H](Cc1ccccc1)NC(=O)CCNC(=S)Nc1ccc2c(c1)C(=O)OC21c2ccc(O)cc2Oc2cc(O)ccc21)C(=O)N[C@@H](C)C(=O)N[C@@H](CC(C)C)C(=O)N[C@@H](CC(=O)O)C(=O)N[C@@H](Cc1c[nH]c2ccccc12)C(=O)N[C@@H](CO)C(=O)N[C@@H](Cc1c[nH]c2ccccc12)C(=O)N[C@@H](CC(C)C)C(=O)N[C@@H](CCC(N)=O)C(=O)N[C@H](C(=O)N[C@@H](CCC(=O)O)C(N)=O)[C@@H](C)O` [Compound 6] ({FITC-βAla}-F[Pra]ALDWSWLQTE-NH2) yielded a solubility kinetic of 0.125 µM (≈ 0.244 µg/mL).

From publication PMC12694607 (RSC Chemical Biology, 2025)
